Each compound was assayed on PBMC (assay: Cytotoxicity against human PBMC by MTS assay).
Format: cell-based
In short: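 Cells from the LPS-stimulated hPBMC assay were given MTS-[…] reagent and incubated 5-6 h until absorbance reached 0.5. Read at 490 nm. Percent cytotoxicity was calculated from mean absorbance relative to the 0.5% DMSO vehicle control.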

Compound | IC50
CS(=O)(=O)c1ccc(-c2ccc3ncc(S(=O)(=O)N4CCC(C#N)(c5ccccc5)CC4)n3n2)cc1 | > 30 µM
N#CC1(c2ccccc2)CCN(S(=O)(=O)c2cnc3ccc(Cl)nn23)CC1 | > 30 µM
O=S(=O)(c1cnc2ccc(-c3cncc(F)c3)nn12)N1CCN(c2ccccn2)CC1 | > 30 µM
CS(=O)(=O)c1ccc(-c2ccc3ncc(S(=O)(=O)NCC4CCCO4)n3n2)cc1 (centres undefined) | > 30 µM
O=S(=O)(NCC1CCCO1)c1cnc2ccc(-c3cncc(C(F)(F)F)c3)nn12 (centres undefined) | > 30 µM
COc1cccc(CNS(=O)(=O)c2cnc3ccc(-c4cncc(C(F)(F)F)c4)nn23)c1 | > 30 µM
COc1cccc(CNS(=O)(=O)c2cnc3ccc(-c4ccc(OC)nc4)nn23)c1 | > 30 µM
O=S(=O)(c1cnc2ccc(-c3cccnc3)nn12)N1CCN(c2ccccn2)CC1 | > 30 µM
O=S(=O)(NCC1CCCO1)c1cnc2ccc(-c3cccnc3)nn12 (centres undefined) | > 30 µM
N#CC1(c2ccccc2)CCN(S(=O)(=O)c2cnc3ccc(-c4cncc(F)c4)nn23)CC1 | > 30 µM
O=S(=O)(NCC1CCCO1)c1cnc2ccc(-c3cncc(F)c3)nn12 (centres undefined) | > 30 µM
NS(=O)(=O)c1cnc2ccc(Cl)nn12 | > 30 µM
N#CC1(c2ccccc2)CCN(S(=O)(=O)c2cnc3ccc(-c4cccnc4)nn23)CC1 | > 30 µM
O=S(=O)(c1cnc2ccc(Cl)nn12)N1CCN(c2ccccc2)CC1 | > 30 µM
O=S(=O)(c1cnc2ccc(Cl)nn12)N1CCN(Cc2ccccc2)CC1 | > 30 µM
COc1cccc(CNS(=O)(=O)c2cnc3ccc(-c4ccc(S(C)(=O)=O)cc4)nn23)c1 | > 30 µM
CCN1CCN(S(=O)(=O)c2cnc3ccc(-c4ccc(OC)cc4)nn23)CC1 | > 30 µM
CCN1CCN(S(=O)(=O)c2cnc3ccc(-c4ccc(OC)nc4)nn23)CC1 | > 30 µM
O=S(=O)(c1cnc2ccc(-c3cncc(C(F)(F)F)c3)nn12)N1CCN(c2ccccn2)CC1 | > 30 µM
COc1ccc(-c2ccc3ncc(S(=O)(=O)NCC4CCCO4)n3n2)cc1 (centres undefined) | > 30 µM
COc1ccc(-c2ccc3ncc(S(=O)(=O)NCC4CCCO4)n3n2)cn1 (centres undefined) | > 30 µM

Compound | IC50
N#CC1(c2ccccc2)CCN(S(=O)(=O)c2cnc3ccc(-c4cncc(C(F)(F)F)c4)nn23)CC1 | > 30 µM
Nc1ncc(-c2ccc3ncc(S(=O)(=O)N4CCN(c5ccccn5)CC4)n3n2)cc1C(F)(F)F | > 30 µM
CCN1CCN(S(=O)(=O)c2cnc3ccc(-c4cncc(F)c4)nn23)CC1 | > 30 µM
COc1cccc(CNS(=O)(=O)c2cnc3ccc(-c4cncc(F)c4)nn23)c1 | > 30 µM
O=S(=O)(c1cnc2ccc(Cl)nn12)N1CCN(c2ccccn2)CC1 | > 30 µM
O=S(=O)(NCC1CCCO1)c1cnc2ccc(Cl)nn12 (centres undefined) | > 30 µM
O=S(=O)(c1cnc2ccc(-c3cccnc3)nn12)N1CCN(Cc2ccccc2)CC1 | > 30 µM
CCN1CCN(S(=O)(=O)c2cnc3ccc(-c4ccc(S(C)(=O)=O)cc4)nn23)CC1 | > 30 µM
CCN1CCN(S(=O)(=O)c2cnc3ccc(-c4cncc(C(F)(F)F)c4)nn23)CC1 | > 30 µM
COc1ccc(-c2ccc3ncc(S(=O)(=O)N4CCN(c5ccccn5)CC4)n3n2)cn1 | > 30 µM
COc1cccc(CNS(=O)(=O)c2cnc3ccc(-c4cccnc4)nn23)c1 | > 30 µM
COc1ccc(-c2ccc3ncc(S(=O)(=O)N4CCC(C#N)(c5ccccc5)CC4)n3n2)cc1OC | > 30 µM
COc1cccc(CNS(=O)(=O)c2cnc3ccc(-c4cnc(N)c(C(F)(F)F)c4)nn23)c1 | > 30 µM
CS(=O)(=O)c1ccc(-c2ccc3ncc(S(=O)(=O)N4CCN(Cc5ccccc5)CC4)n3n2)cc1 | > 30 µM
CS(=O)(=O)c1ccc(-c2ccc3ncc(S(=O)(=O)N4CCN(c5ccccn5)CC4)n3n2)cc1 | > 30 µM
Nc1ncc(-c2ccc3ncc(S(N)(=O)=O)n3n2)cc1C(F)(F)F | > 30 µM
CCN1CCN(S(=O)(=O)c2cnc3ccc(-c4cccnc4)nn23)CC1 | > 30 µM
CCN1CCN(S(=O)(=O)c2cnc3ccc(Cl)nn23)CC1 | > 30 µM
O=S(=O)(c1cnc2ccc(-c3cncc(F)c3)nn12)N1CCN(Cc2ccccc2)CC1 | > 30 µM
COc1cccc(CNS(=O)(=O)c2cnc3ccc(Cl)nn23)c1 | > 30 µM
COc1ccc(C2CNC(=O)C2)cc1OC1CCCC1 (centres undefined) [ROLIPRAM] | > 30 µM

These compounds were tested against T1, Tumor necrosis factor (Mus musculus, UniProt P06804) (assay: Inhibition of mouse recombinant TNF-alpha binding to antibody preincubated for 30 mins followed by antibody addition measured after 2 hrs by ELISA).
T1 sequence (P06804 whole entry): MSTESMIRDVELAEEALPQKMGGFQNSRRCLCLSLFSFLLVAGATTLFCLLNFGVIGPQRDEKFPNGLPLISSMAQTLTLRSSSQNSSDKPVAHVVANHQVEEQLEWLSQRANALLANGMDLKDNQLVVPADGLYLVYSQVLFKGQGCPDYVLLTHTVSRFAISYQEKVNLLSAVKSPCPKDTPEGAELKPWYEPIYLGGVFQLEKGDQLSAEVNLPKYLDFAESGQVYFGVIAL

Compound | IC50
CCCCn1cnc(CC(c2c(O)c3ccccc3oc2=O)c2c(O)c3ccccc3oc2=O)c1Cl | 16.5 µM

The compounds below were run on L929 (assay: Cytoprotective against human TNF-alpha-induced cell death in mouse L929 cells by MTT assay).
Format: functional, cell-based

Compound | IC50
O=C1/C(=N/Nc2ccc(Cl)c([N+](=O)[O-])c2)C(c2ccccc2)NN1c1nc(-c2ccccc2)cs1 (centres undefined) | 9 µM

Reference: ChEMBL document CHEMBL4184173, “Synthesis and in vitro evaluations of 6-(hetero)-aryl-imidazo[1,2-b]pyridazine-3-sulfonamide's as an inhibitor of TNF-α production” (Bioorg Med Chem Lett, 2018)
